Laboratory results: publication PMC6118327 (Biochimica et biophysica acta. Biomembranes, 2017)

T1: mUCP1 R84Q (Mus musculus, UniProt P12242, R84Q)
T1 sequence (P12242 1-307 R84Q): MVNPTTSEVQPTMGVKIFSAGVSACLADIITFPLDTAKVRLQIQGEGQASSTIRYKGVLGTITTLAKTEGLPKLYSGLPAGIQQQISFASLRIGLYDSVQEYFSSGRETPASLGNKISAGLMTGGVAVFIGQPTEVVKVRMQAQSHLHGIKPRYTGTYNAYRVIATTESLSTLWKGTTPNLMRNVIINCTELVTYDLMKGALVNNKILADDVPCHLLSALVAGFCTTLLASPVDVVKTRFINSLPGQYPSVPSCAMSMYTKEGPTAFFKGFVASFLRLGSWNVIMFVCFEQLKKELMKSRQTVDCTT

T2: mUCP3R84Q (Mus musculus, UniProt P56501, R84Q)
T2 sequence (P56501 1-308 R84Q): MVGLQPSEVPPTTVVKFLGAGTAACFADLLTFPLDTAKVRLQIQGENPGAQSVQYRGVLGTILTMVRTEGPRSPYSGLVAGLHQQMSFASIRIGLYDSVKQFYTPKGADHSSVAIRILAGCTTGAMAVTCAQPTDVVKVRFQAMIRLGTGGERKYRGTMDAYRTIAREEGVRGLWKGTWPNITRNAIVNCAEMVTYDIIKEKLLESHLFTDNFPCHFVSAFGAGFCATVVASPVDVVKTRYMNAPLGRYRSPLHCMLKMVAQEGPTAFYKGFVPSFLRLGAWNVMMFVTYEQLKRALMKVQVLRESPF

T3: mUCP1 (Mus musculus, UniProt P12242)
T3 sequence (P12242 1-307): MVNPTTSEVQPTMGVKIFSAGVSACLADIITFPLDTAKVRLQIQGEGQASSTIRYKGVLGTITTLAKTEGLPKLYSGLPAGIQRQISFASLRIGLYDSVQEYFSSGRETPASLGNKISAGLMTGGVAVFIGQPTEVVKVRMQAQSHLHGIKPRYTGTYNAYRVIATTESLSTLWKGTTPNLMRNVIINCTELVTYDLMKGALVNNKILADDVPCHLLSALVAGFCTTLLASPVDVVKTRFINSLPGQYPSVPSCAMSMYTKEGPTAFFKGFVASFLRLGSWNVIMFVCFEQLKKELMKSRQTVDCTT

T4: mUCP3 (Mus musculus, UniProt P56501)
T4 sequence (P56501 1-308): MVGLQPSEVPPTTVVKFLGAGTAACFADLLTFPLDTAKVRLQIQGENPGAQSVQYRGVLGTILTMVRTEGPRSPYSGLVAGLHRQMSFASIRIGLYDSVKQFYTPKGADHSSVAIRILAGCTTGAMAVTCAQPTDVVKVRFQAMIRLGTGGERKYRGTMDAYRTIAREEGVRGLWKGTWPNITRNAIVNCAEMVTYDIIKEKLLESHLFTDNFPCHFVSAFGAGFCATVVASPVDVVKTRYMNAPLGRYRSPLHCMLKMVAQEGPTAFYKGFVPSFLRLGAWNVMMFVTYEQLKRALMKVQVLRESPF

T5: mUCP1R183T (Mus musculus, UniProt P12242, R183T)
T5 sequence (P12242 1-307 R183T): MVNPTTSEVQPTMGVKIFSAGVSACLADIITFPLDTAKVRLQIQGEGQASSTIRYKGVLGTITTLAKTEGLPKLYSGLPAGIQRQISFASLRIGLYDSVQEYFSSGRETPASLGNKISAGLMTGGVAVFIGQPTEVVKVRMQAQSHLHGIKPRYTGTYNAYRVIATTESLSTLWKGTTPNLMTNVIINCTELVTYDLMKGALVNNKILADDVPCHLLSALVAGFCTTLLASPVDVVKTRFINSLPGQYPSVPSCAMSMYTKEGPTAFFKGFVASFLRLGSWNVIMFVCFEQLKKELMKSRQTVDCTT

T6: mUCP1R277L (Mus musculus, UniProt P12242, R277L)
T6 sequence (P12242 1-307 R277L): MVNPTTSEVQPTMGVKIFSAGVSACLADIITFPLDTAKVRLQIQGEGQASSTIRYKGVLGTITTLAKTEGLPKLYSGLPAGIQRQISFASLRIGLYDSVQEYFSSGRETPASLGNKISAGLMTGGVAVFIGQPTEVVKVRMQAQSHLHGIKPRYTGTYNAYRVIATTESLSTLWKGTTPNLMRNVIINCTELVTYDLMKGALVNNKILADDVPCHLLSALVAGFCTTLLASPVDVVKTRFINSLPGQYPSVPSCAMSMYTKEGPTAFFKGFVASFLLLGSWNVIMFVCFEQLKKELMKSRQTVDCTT


Assays:
[1] = biological target: T1, mUCP1 R84Q; experiment: Relative conductance of UCP1 mutant in planar bilayer membranes; type: biochemical; details: PN 5 mM; 15 mol% AA
Summary of the method: (§1)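 Arginine point mutants made by site-directed mutagenesis, expressed in E. coli Rosetta and reconstituted like wild type. Planar DOPC/DOPE/CL (45:45:10) bilayers carried 15 mol% AA; buffer pH 7.35, 32°C. Relative conductance compared with wild type after nucleotide addition: UCP1 mutants 5 mM ATP, ADP or AMP; UCP3 mutant 2 mM ATP, 4 mM ADP or 8 mM AMP. Mean ± SD, ≥3 experiments.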

[2] = biological target: T2, mUCP3R84Q; experiment: Relative conductance of UCP3 mutant in planar bilayer membranes; type: biochemical; details: 2 mM ATP, 4 mM ADP or 8 mM AMP; 15 mol% AA
Summary of the method: as §1

[3] = biological target: T3, mUCP1; type: biochemical; details: for maximum inhibition of mUCP1 / extent of inhibition at high PN concentration: 15 mol% AA; for extent of inhibition at high PN concentration: DOPC/DOPE/CL membranes, pH 7.35, 32°C
Summary of the method: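 Inclusion-body mouse protein reconstituted into DOPC/DOPE/CL (45:45:10) proteoliposomes. Planar bilayers made at 1.5 mg/ml lipid, AA 10 or 15 mol% in the lipid solution, sulfate/MES/Tris/EGTA buffer pH 7.35, 32°C. I/V swept −50 to +50 mV; G at zero voltage from linear fit, normalised to AA-only and UCP+AA membranes. Titrations of nucleotides or phosphate fitted by four-parameter logistic for IC50 and maximum inhibition. AA comparison used 1 mM ATP, 2 mM ADP, 2 mM AMP. Mean ± SD, ≥3 experiments.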

[4] = biological target: T3, mUCP1; experiment: AFM recognition imaging and force spectroscopy, PN-UCP bond lifetime; type: binding; details: for change of UCP1-PN lifetime with AA concentration: 15 mol% vs 10 mol% AA; for lifetime of mUCP1-PN interaction: PN bound to AFM tip, supported EPL membranes, pH 7.35, 21°C
Summary of the method: (§2)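 Mouse protein from E. coli inclusion bodies, solubilised in 2% SLS and reconstituted into EPL liposomes. Proteoliposomes incubated 10 min on fresh mica to form supported bilayers. For AA competition, mixed with AA liposomes to 1 mg/ml final lipid. AFM tips carried EDA-ATP, -ADP or -AMP via PEG-acetal linker. Recognition imaging plus force spectroscopy run in 50 mM Na₂SO₄/10 mM MES/10 mM Tris/0.6 mM EGTA, pH 7.35, 21°C. Lifetimes from maximum-likelihood Bell-Evans fits; mean ± SD, ≥3 experiments.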

[5] = biological target: T4, mUCP3; type: biochemical; details: for dependence of mUCP3 inhibition on AA concentration: 10 vs 15 mol% AA, 1 mM ATP, 2 mM ADP, 5 mM AMP
Summary of the method: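 Recombinant mouse protein reconstituted into DOPC/DOPE/CL (45:45:10) liposomes. Bilayers formed at 1.5 mg/ml lipid, 6 μg protein/mg lipid, AA 10 or 15 mol%. Run in 50 mM Na₂SO₄/10 mM MES/10 mM Tris/0.6 mM EGTA, pH 7.35, 32°C. I/V recorded −50 to +50 mV, including with 2 mM ATP. G from linear fit at 0 mV gives relative conductance. IC50 and maximum inhibition come from a four-parameter logistic fit. AA-dependence tested at 1 mM ATP, 2 mM ADP, 5 mM AMP. Mean ± SD, ≥3 experiments.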

[6] = biological target: T5, mUCP1R183T; experiment: Relative conductance of UCP1 mutant in planar bilayer membranes; type: biochemical; details: PN 5 mM; 15 mol% AA
Summary of the method: as §1

[7] = biological target: T4, mUCP3; experiment: AFM recognition imaging and force spectroscopy, PN-UCP bond lifetime; type: binding; details: for change of UCP3-PN lifetime with AA concentration: 15 mol% vs 10 mol% AA; for lifetime of mUCP3-PN interaction: PN bound to AFM tip, supported EPL membranes, pH 7.35, 21°C
Summary of the method: as §2

[8] = biological target: T6, mUCP1R277L; experiment: Relative conductance of UCP1 mutant in planar bilayer membranes; type: biochemical; details: PN 5 mM; 15 mol% AA
Summary of the method: as §1

[9] = biological target: T4, mUCP3; type: biochemical; details: membrane reconstituted with AA and mUCP3, pH gradient; seven independent experiments
[10] = lower FFA concentrations vs 15 mol% AA
[11] = DOPC/DOPE/CL membranes, 15 mol% AA, pH 7.35, 32°C

inhibition of mutant compared to mUCP1 wt [1] | inhibition of mutant compared to wild type mUCP3 [2] | maximum inhibition of mUCP1 [3] | extent of inhibition at high PN concentration [3] | change in maximum inhibition of mUCP1 at lower FFA concentration [3, 10] | effect of FFA concentration on IC50 of mUCP1 inhibition [3, 10] | change of UCP1-PN lifetime with AA concentration [4] | lifetime of mUCP1-PN interaction [4] [s] | dependence of mUCP3 inhibition on AA concentration [5] | inhibition of mutant compared to mUCP1 wt [6] | change of UCP3-PN lifetime with AA concentration [7] | lifetime of mUCP3-PN interaction [7] [s] | extent of inhibition at high inhibitor concentration [5, 11] | inhibition of mutant compared to mUCP1 wt [8] | current I and total membrane conductance G after addition of inhibitor ([5]; 2 mM ATP, 15 mol% AA) | PN concentration at which maximum inhibition is achieved [5, 11] | membrane total conductance after addition of α-cyclodextrin ([5]; extraction of FA from the membrane) | proton transport rate κ [9] [s⁻¹] | Molecule
did not affect | decreased the strength | lower than 100% | partially inhibit | No change | affected | significantly increased | 0.75 | less | impaired inhibition | not significant | 0.56 | – | – | – | – | – | – | Nc1ncnc2c1ncn2[C@@H]1O[C@H](COP(=O)(O)OP(=O)(O)O)[C@@H](O)[C@H]1O [ADP]
did not affect | did not affect | lower than 100% | partially inhibit | – | – | unaffected | 0.16 | – | – | unaffected | 0.13 | fully inhibit | no longer able to inhibit | – | – | – | – | Nc1ncnc2c1ncn2[C@@H]1O[C@H](COP(=O)(O)O)[C@@H](O)[C@H]1O [AMP]
similarly reduced | decreased the strength | – | – | – | – | significantly increased | 1.12 | higher at lower AA concentration | similarly reduced | significantly increased | 1.33 | – | similarly reduced | decreased | approx. 4 mM | – | – | Nc1ncnc2c1ncn2[C@@H]1O[C@H](COP(=O)(O)OP(=O)(O)OP(=O)(O)O)[C@@H](O)[C@H]1O [ATP]
– | – | – | – | – | – | – | – | – | – | – | – | – | – | – | – | decrease of membrane total conductance | – | OC[C@H]1O[C@@H]2O[C@H]3[C@H](O)[C@@H](O)[C@@H](O[C@H]4[C@H](O)[C@@H](O)[C@@H](O[C@H]5[C@H](O)[C@@H](O)[C@@H](O[C@H]6[C@H](O)[C@@H](O)[C@@H](O[C@H]7[C@H](O)[C@@H](O)[C@@H](O[C@H]1[C@H](O)[C@H]2O)O[C@@H]7CO)O[C@@H]6CO)O[C@@H]5CO)O[C@@H]4CO)O[C@@H]3CO [α-cyclodextrin, alpha-cyclodextrin]
– | – | – | – | – | – | – | – | – | – | – | – | – | – | – | – | – | 2.56 ± 0.79 | mUCP3: recombinant mouse uncoupling protein 3 reconstituted in planar lipid membranes (protein, UniProt P56501 1-308, looked up) Putative mitochondrial …: MVGLQPSEVPPTTVVKFLGAGTAACFADLLTFPLDTAKVRLQIQGENPGAQSVQYRGVLGTILTMVRTEGPRSPYSGLVAGLHRQMSFASIRIGLYDSVKQFYTPKGADHSSVAIRILAGCTTGAMAVTCAQPTDVVKVRFQAMIRLGTGGERKYRGTMDAYRTIAREEGVRGLWKGTWPNITRNAIVNCAEMVTYDIIKEKLLESHLFTDNFPCHFVSAFGAGFCATVVASPVDVVKTRYMNAPLGRYRSPLHCMLKMVAQEGPTAFYKGFVPSFLRLGAWNVMMFVTYEQLKRALMKVQVLRESPF
